# In ChEMBL document CHEMBL1156038 (J Med Chem, 2009):
# Activity calls are given as the source filed them. The rule behind the calls is not given here.
# Key:
# [1] = organism: Rattus norvegicus; test: Inhibition of [3H]adenine binding to adenine 1 receptor in rat brain cortical membrane at 30 uM by liquid scintillation counting; type: cell membranes
# [2] = organism: Rattus norvegicus; test: Inhibition of [3H]adenine binding to adenine 1 receptor in rat brain cortical membrane at 100 uM by liquid scintillation counting; type: cell membranes
# Procedure, shortened: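 Aqueous solutions were autoclaved or heated >90 °C for ≥10 min to destroy bacterial binding sites. […] Filtered on GF/B with ice-cold Tris washes, then scintillation counted. Percent inhibition ± SEM.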
# [3] = Displacement of [3H]adenine from adenine 1 receptor in HEK293 cells by liquid scintillation counting; type: cell-based, Homo sapiens
# [4] = test system: HEK293; test: Inhibition of [3H]adenine binding to adenine 1 receptor in HEK293 cells at 100 uM by liquid scintillation counting; type: cell-based; conditions: Homo sapiens
# [5] = test system: HEK293; test: Selectivity ratio of Ki for adenine 1 receptor in HEK293 cells to Ki for adenine 1 receptor in rat brain cortical membrane; type: cell-based
# [6] = Agonist activity at rat adenine 1 receptor expressed in human 1321N1 cells assessed as inhibition of isoproterenol-induced [3H]cAMP formation at 50 uM by scintillation counting relative to adenine; type: functional
# Procedure, shortened: (§1)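 1321N1 astrocytoma cells stably expressing rat Ade1R (retroviral pLXSN, G418 800 μg/mL), grown on 24-well plates. Cells washed and held 2 h at 37 °C in HBSS pH 7.3. Compound added together with 3 nM isoproterenol for 10 min at 37 °C, then stopped with hot EDTA/Triton lysis. cAMP measured by [3H]cAMP competition with calf adrenal binding protein and filtration, read against a 0–40 pmol standard curve. Result given as % of isoproterenol alone; n = 3.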
# [7] = test system: 1321-N1; test: Inhibition of [3H]adenine uptake at rat adenine 1 receptor expressed in human 1321N1 cells at 100 uM after 1 min by liquid scintillation counting; type: cell-based
# [8] = organism: Rattus norvegicus; test: Inhibition of [3H]adenine binding to adenine 1 receptor in rat brain cortical membrane at 250 uM by liquid scintillation counting; type: cell membranes
# [9] = Agonist activity at rat adenine 1 receptor expressed in human 1321N1 cells assessed as inhibition of isoproterenol-induced [3H]cAMP formation at 250 uM by scintillation counting relative to adenine; type: functional; procedure, shortened: as §1
# [10] = test system: 1321-N1; test: Antagonist activity at rat adenine 1 receptor expressed in human 1321N1 cells assessed as change in adenine IC50 for inhibition of isoproterenol-induced [3H]cAMP formation at 10 uM by scintillation counting; type: functional, cell-based
# Procedure, shortened: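 Retrovirally transduced 1321N1 astrocytoma cells stably expressing rat Ade1R, 24-well culture, washed and preincubated in Hepes-buffered HBSS pH 7.3, 2 h, 37 °C. […] Hot EDTA/Triton lysis. cAMP measured by competition with [3H]cAMP for calf adrenal binding protein, filtered, scintillation counting.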
# [11] = test system: 1321-N1; test: Agonist activity at rat adenine 1 receptor expressed in human 1321N1 cells assessed as inhibition of isoproterenol-induced [3H]cAMP formation at 250 uM by scintillation counting; type: functional, cell-based; procedure, shortened: as §1
# [12] = test system: HEK293; test: Selectivity ratio of Ki for adenine 1 receptor in rat brain cortical membrane to Ki for adenine 1 receptor in HEK293 cells; type: cell-based
# [13] = test system: 1321-N1; test: Agonist activity at rat adenine 1 receptor expressed in human 1321N1 cells assessed as inhibition of isoproterenol-induced [3H]cAMP formation at 500 uM by scintillation counting; type: functional, cell-based; procedure, shortened: as §1
# [14] = test system: 1321-N1; test: Agonist activity at rat adenine 1 receptor expressed in human 1321N1 cells assessed as inhibition of isoproterenol-induced [3H]cAMP formation at 30 uM by scintillation counting; type: functional, cell-based; procedure, shortened: as §1
# [15] = test system: 1321-N1; test: Activity at rat adenine 1 receptor expressed in human 1321N1 cells assessed as complete inhibition of cAMP formation at 250 uM; type: cell-based; procedure, shortened: as §1
# [16] = (§2) Agonist activity at rat adenine 1 receptor expressed in human 1321N1 cells assessed as inhibition of isoproterenol-induced [3H]cAMP formation by scintillation counting; type: functional, cell-based
# [17] = test system: 1321-N1; test: as §2; type: functional, cell-based
# [18] = Agonist activity at rat adenine 1 receptor expressed in human 1321N1 cells assessed as inhibition of isoproterenol-induced [3H]cAMP formation at 1 uM by scintillation counting; type: functional
# [19] = test system: 1321-N1; test: Inhibition of [3H]adenine uptake at rat adenine 1 receptor expressed in human 1321N1 cells at 1 mM after 1 min by liquid scintillation counting; type: cell-based
Structure (SMILES),inhibition [2],Ki [3],Ratio Ki [5],other results
CSc1nc2c(N)ncnc2[nH]1,,,,inhibition [1]: 10%
CCn1cnc2c(N)nc(NCCc3ccccc3)nc21,3%,,,
OCCNc1ncnc2[nH]cnc12,,100 µM,4,inhibition [4]: 58%
ONc1ncnc2[nH]cnc12,,9.53 µM,19,Efficacy [6]: 51%; inhibition [7]: Active
Nc1nc(OCCC2CCCCC2)nc2[nH]cnc12,-5%,,,
CCn1cnc2c(N)nc(OCCc3ccccc3)nc21,7%,,,
Nc1ncnc2c1ncn2CCc1cccnc1,,> 100 µM,1.3,inhibition [4]: 41%
Nc1ncnc2c1ncn2CC(N)C(=O)O (racemic),,6.23 µM,0.58,
Nc1ncnc2c1N=CC2,39%,,,
Nc1ncnc2c1ncn2CCc1ccncc1,,> 100 µM,,inhibition [8]: 46%; inhibition [4]: 44%
Nc1ncnc2c1ncn2[C@H]1C[C@H](O)[C@@H](CO)O1 [DEOXYADENOSINE],,> 100 µM,> 9,inhibition [4]: 29%
CCCSc1nc2c(N)ncnc2[nH]1,,,,inhibition [1]: 0%
NCCCNc1ncnc2[nH]cnc12,49%,,,
NNc1ncnc2[nH]cnc12,,17.5 µM,13,
Nc1[nH]cnc2nc(NCc3ccccc3)nc1-2,,32.9 µM,4.9,
Nc1ncnc2c1ncn2CCc1ccccn1,,100 µM,> 22,inhibition [4]: 58%
CCCCOc1nc(N)c2ncn(CC)c2n1,4%,,,
CCn1cnc2c(N)nc(Cl)nc21,1%,,,
Nc1ncnc2[nH]c(C#Cc3ccccc3)nc12,,,,inhibition [1]: 19%

Structure (SMILES),inhibition [2],Ki [3],Ratio Ki [5],other results
O=c1[nH]cnc2cc[nH]c12,0%,,,
Nc1ncnc2[nH]c(N3CCNCC3)nc12,,27.4 µM,8.4,Efficacy [9]: 52%; Activity [10]: inactive; inhibition [7]: Active
Nc1ccnc2[nH]cnc12,,7.89 µM,0.7,
Nc1[nH]ccc2ncnc1-2,,6.68 µM,1,
Nc1ncnc2[nH]c(Sc3ccccc3)nc12,,,,inhibition [1]: 0%
Nc1ncnc2c1ncn2CCN1CCOCC1,,5.49 µM,1.8,inhibition [11]: Active; inhibition [7]: Active
Nc1nc(OCCc2ccccc2)nc2[nH]cnc12,24%,,,
CCn1cnc2c(NC3CCCC3)ncnc21,5%,,,
Nc1nc2[nH]cnc(N)c-2n1,,0.0341 µM,0.005,Ratio Ki [12]: 190; inhibition [13]: Active; inhibition [7]: Active
Nc1ncnc2c1ncn2Cc1ccccc1,15%,,,
CC(=O)Nc1ncnc2[nH]cnc12,,0.515 µM,0.18,Ratio Ki [12]: 5.5; Efficacy [9]: 77%; Activity [10]: inactive; inhibition [7]: Active
CC(C)(C)OC(=O)NCCCNc1ncnc2[nH]cnc12,46%,,,
Nc1ncnc2[nH]c(/C=C/c3ccccc3)nc12,,12.2 µM,0.67,
NCCNc1ncnc2[nH]cnc12,58%,,,
Nc1ncnc2[nH]c(N3CCCCC3)nc12,,31.7 µM,8.1,inhibition [14]: Active; inhibition [15]: Active; inhibition [7]: Active
Nc1nc(C#Cc2ccccc2)nc2c1ncn2[C@@H]1O[C@H](CO)[C@@H](O)[C@H]1O,0%,,,
CCNc1ncnc2[nH]cnc12,,100 µM,6,inhibition [4]: 59%
CCCCC(CC)n1cnc2c(N)ncnc21 (stereo not drawn),12%,,,
Nc1ncnc2[nH]c(-c3cccc(C(F)(F)F)c3)nc12,23%,,,

Structure (SMILES),inhibition [2],Ki [3],Ratio Ki [5],other results
Nc1ncnc2[nH]c(O)nc12,,110 µM,4.1,
Nc1nc(Cl)nc2c1ncn2[C@@H]1O[C@H](CO)[C@@H](O)[C@H]1O,1%,,,
Nc1[nH]cnc2ncnc1-2 [ADENINE],,0.0471 µM,,IC50 [16]: 0.00829 µM; Activity [17]: Dose-dependent effect; inhibition at 1 µM [18]: 35%; inhibition [19]: Active
CCCCC#Cc1nc(N)c2ncn([C@@H]3O[C@H](CO)[C@@H](O)[C@H]3O)c2n1,5%,,,
Nc1ncnc2c1ncn2CCc1ccccc1,,100 µM,2,inhibition [4]: 57%
Nc1nc(Cl)nc2c1ncn2[C@H]1C[C@H](O)[C@@H](CO)O1,9%,,,
Nc1ncnc2c1ncn2CCN1CCNCC1,,> 100 µM,,inhibition [8]: 28%; inhibition [4]: 0%
CC(C)(C)OC(=O)NCCNc1ncnc2[nH]cnc12,21%,,,
Nc1ncnc2[nH]c(-c3ccccc3)nc12,16%,,,
CCOc1ncnc2c1ncn2C1CCCCC1,-1%,,,
Nc1ncnc2c1ncn2CCC(=O)O,,18.5 µM,0.9,
Nc1ncnc2[nH]c(N3CCCC3)nc12,,> 100 µM,> 2.4,inhibition [4]: 18%
CCn1cnc2c(OCCc3ccccc3)ncnc21,4%,,,
CCn1cnc2c(NCCc3ccccc3)ncnc21,3%,,,
Nc1ncnc2ncn(Cc3ccccc3)c12,11%,,,
CCSc1nc2c(N)ncnc2[nH]1,,,,inhibition [1]: 0%
CN(C)c1nc2c(N)ncnc2[nH]1,,34.1 µM,14.8,"inhibition at 250 µM ([9]; Rattus norvegicus, 1321-N1): 137%; inhibition [7]: Active"
Nc1ncnc2[nH]ccc12,21%,,,
Nc1ncnc2c1ncn2C1CCCCC1,-6%,,,
